Reference: ChEMBL document CHEMBL1149671, “Enantiopure five-membered cyclicdiamine derivatives as potent and selective inhibitors of factor Xa. Improving in vitro metabolic stability via core modifications” (Bioorg Med Chem Lett, 2007)

Tests used:
Plasma kallikrein = Plasma kallikrein (Homo sapiens, UniProt P03952); test: Inhibition of human plasma kallikrein; type: cell-free
Plasminogen = Plasminogen (Homo sapiens, UniProt P00747); test: Inhibition of human Plasmin
Coagulation factor XI = Coagulation factor XI (Homo sapiens, UniProt P03951); test: Inhibition of human factor 11a
Coagulation factor X = Coagulation factor X (Homo sapiens, UniProt P00742); test: Inhibition of human factor 10a
[1] = Clearance in dog at 0.5 mg/kg, iv; type: ADME, organism-based, Canis lupus familiaris; parameters: dose 0.5 mg/kg, route intravenous; conditions: in vivo
In short: (§1)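 Dogs. Intravenous dose 0.5 mg/kg, used for clearance (L/kg/h), steady-state volume of distribution (L/kg) and iv half-life.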

[2] = Permeability across Caco-2 cells; type: ADME, cell-based; conditions: human, read-out: permeability
Prothrombin = Prothrombin (Homo sapiens, UniProt P00734); test: Inhibition of human thrombin
[3] = target: Urokinase-type plasminogen activator (Homo sapiens, UniProt P00749); test: Inhibition of human urokinase
[4] = Cytotoxicity against HEK cells; type: cell-based; conditions: Homo sapiens, HEK293
[5] = Bioavailability in dog at 0.2 mg/kg, po; type: ADME, organism-based, Canis lupus familiaris; conditions: in vivo; in short: as §1
[6] = Half life in dog at 0.2 mg/kg, po; type: ADME, organism-based, Canis lupus familiaris; parameters: dose 0.2 mg/kg, route oral; conditions: in vivo
Coagulation factor VII = target: T1, Coagulation factor VII (Homo sapiens, UniProt P08709); test: Inhibition of human factor 7a
T1 sequence (P08709 whole entry): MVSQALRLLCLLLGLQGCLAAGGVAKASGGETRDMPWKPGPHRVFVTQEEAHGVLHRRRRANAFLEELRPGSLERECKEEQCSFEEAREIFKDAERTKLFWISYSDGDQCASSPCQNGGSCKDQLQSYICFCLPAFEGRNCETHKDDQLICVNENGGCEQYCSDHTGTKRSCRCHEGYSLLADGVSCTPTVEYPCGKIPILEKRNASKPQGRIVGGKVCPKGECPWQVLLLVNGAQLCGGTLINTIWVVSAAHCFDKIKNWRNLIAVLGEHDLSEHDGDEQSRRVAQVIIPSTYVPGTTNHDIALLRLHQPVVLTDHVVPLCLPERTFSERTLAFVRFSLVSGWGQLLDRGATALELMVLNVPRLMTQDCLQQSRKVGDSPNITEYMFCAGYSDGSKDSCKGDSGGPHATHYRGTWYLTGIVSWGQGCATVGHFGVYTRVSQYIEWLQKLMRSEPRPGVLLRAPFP

[7] = Volume of distribution at steady state in dog at 0.5 mg/kg, iv; type: ADME, organism-based, Canis lupus familiaris; parameters: dose 0.5 mg/kg, route intravenous; conditions: in vivo, read-out: Vdss; in short: as §1
Liver microsomes = test: Metabolic stability in human liver microsomes assessed as microsomal intrinsic clearance rate; type: ADME, Microsome
In short: (§2)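 Human liver microsomes, 10-min incubation. Metabolic stability given as % compound remaining. Microsomal intrinsic clearance rate (nmol/min/mg) is based on the % remaining after 10 min.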

[8] = Inhibition of human chymotrypsin
Trypsin = Trypsin (Homo sapiens, UniProt P07477+P07478+P35030); test: Inhibition of human trypsin; type: protein assay
[9] = target: Vitamin K-dependent protein C (Homo sapiens, UniProt P04070); test: Inhibition of human activated protein C
[10] = target: Tissue-type plasminogen activator (Homo sapiens, UniProt P00750); test: Inhibition of human tissue plasminogen activator
[11] = Half life in dog at 0.5 mg/kg, iv; type: ADME, organism-based, Canis lupus familiaris; parameters: dose 0.5 mg/kg, route intravenous; conditions: in vivo; in short: as §1
[12] = Metabolic stability in human liver microsomes after 10 mins; type: ADME, Microsome; conditions: read-out: Stability; in short: as §2

Chain of Vitamin K-dependent protein C (P04070 43-197 limits assumed): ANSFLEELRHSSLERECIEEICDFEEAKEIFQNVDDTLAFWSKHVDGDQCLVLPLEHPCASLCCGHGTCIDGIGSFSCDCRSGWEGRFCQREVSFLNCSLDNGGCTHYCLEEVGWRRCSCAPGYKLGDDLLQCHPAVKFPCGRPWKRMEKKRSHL
Chain of Vitamin K-dependent protein C (P04070 212-461 limits assumed): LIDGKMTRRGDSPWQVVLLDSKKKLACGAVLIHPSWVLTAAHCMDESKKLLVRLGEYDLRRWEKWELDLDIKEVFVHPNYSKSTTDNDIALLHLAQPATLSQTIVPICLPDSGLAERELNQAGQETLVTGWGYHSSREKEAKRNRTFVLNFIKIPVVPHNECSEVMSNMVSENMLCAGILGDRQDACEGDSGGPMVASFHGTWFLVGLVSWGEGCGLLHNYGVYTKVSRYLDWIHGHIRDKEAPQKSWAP
Chain of Tissue-type plasminogen activator (P00750 whole entry): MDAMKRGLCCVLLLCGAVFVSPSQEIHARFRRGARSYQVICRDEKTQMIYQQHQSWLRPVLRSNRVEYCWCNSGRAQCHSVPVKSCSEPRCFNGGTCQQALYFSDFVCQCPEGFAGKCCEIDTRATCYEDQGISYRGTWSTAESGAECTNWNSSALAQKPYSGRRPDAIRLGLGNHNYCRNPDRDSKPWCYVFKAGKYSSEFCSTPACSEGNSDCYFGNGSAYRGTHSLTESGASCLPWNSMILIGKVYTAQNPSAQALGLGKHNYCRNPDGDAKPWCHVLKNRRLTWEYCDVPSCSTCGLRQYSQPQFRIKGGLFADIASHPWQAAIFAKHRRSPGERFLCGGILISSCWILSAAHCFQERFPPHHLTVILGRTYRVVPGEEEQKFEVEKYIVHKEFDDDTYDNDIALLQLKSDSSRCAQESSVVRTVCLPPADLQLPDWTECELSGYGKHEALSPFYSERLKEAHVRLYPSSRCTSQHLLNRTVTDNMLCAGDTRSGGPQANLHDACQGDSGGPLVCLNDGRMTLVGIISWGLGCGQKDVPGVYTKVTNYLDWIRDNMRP
Chain of Coagulation factor X (P00742 41-179 limits assumed): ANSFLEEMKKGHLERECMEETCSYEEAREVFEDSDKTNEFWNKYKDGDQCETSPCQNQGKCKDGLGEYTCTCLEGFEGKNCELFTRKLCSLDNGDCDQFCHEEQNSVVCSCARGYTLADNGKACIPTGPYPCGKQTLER
Chain of Coagulation factor X (P00742 235-488 limits assumed): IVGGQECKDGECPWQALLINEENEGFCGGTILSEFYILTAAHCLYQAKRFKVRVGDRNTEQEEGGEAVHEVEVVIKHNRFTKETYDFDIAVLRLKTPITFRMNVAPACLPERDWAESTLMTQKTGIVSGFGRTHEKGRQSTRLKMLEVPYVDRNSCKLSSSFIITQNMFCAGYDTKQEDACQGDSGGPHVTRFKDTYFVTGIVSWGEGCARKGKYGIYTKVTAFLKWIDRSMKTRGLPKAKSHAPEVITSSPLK
Chain of Plasminogen (P00747 97-580 limits assumed): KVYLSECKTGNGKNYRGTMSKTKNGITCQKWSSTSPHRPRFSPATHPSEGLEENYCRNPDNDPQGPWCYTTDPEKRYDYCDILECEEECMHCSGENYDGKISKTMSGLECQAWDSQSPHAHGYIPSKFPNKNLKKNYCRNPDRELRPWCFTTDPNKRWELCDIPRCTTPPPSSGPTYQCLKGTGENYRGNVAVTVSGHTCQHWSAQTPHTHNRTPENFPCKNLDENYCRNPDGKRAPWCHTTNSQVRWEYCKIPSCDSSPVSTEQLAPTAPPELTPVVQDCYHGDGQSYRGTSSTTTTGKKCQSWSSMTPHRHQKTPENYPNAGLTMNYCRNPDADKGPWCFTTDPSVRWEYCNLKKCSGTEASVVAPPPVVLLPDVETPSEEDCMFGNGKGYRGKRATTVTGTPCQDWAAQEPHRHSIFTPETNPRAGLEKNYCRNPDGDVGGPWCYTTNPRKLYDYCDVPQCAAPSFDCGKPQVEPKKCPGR
Chain of Plasminogen (P00747 581-810 limits assumed): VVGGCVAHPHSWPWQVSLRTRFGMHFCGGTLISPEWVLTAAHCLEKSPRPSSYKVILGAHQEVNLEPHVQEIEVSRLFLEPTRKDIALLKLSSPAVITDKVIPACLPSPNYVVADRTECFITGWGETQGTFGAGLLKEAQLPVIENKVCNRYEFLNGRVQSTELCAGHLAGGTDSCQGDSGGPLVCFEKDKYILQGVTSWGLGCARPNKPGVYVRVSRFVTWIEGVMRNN
Chain of Plasma kallikrein (P03952 20-390 limits assumed): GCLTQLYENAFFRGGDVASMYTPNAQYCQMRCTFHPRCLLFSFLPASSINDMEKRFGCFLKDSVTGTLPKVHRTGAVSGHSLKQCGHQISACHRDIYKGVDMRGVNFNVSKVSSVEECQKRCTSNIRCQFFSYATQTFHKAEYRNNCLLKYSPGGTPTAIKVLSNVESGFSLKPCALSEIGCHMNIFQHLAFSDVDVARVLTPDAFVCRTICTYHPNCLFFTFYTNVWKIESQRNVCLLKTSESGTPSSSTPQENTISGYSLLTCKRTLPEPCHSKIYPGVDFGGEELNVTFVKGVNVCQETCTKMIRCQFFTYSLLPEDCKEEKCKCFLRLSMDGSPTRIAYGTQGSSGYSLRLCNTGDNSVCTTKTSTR
Chain of Plasma kallikrein (P03952 391-638 limits assumed): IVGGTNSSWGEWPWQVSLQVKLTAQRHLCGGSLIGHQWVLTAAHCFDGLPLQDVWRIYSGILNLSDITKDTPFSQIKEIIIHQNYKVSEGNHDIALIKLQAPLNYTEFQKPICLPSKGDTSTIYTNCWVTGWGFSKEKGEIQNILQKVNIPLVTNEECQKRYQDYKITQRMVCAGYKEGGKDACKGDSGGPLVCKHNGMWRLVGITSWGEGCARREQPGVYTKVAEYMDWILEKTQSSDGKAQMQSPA
Chain of Coagulation factor XI (P03951 19-387 limits assumed): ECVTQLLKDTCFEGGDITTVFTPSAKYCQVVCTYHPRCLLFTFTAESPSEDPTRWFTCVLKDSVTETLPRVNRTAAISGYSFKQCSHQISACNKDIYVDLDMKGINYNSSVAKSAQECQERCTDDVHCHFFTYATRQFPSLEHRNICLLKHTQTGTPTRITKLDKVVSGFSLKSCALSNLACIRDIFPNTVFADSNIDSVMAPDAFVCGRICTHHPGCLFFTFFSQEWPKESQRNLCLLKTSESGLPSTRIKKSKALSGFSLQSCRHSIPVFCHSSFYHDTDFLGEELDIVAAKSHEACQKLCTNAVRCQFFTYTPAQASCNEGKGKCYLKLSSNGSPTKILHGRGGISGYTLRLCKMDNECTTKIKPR
Chain of Coagulation factor XI (P03951 388-625 limits assumed): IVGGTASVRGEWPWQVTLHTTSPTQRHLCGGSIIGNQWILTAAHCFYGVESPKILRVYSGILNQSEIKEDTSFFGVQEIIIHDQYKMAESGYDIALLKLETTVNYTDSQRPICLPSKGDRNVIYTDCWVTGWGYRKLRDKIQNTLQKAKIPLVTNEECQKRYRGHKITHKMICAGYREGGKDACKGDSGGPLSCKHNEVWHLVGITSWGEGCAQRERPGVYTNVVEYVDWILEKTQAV

In the case of `CCS(=O)(=O)N1C[C@H](NC(=O)c2ccc(-n3ccccc3=O)cc2)[C@H](NC(=O)c2ccc(Cl)s2)C1`, the Ki (Plasma kallikrein) is reported as over 10.8 µM, the Ki (Plasminogen) is reported as over 22 µM and the Ki (Coagulation factor XI) is reported as 6.68 µM. It also gave a Ki (Coagulation factor X) of 0.00064 µM, a clearance [1] of 25 mL/min/kg and a Papp [2] of under 1.5 ×10⁻⁶ cm/s. For the same molecule, the Ki (Prothrombin) was 3.95 µM, the Ki [3] was over 14 µM and the IC50 [4] was over 100 µM. For the same molecule, the bioavailability [5] was 16%, the half-life [6] was 78 min and the Ki (Coagulation factor VII) was over 11 µM. For the same molecule, the Vd [7] was 1.1 L/kg, the CL (Liver microsomes) was 0 nmol/mg/min and the Ki [8] was over 20 µM. The Ki (Trypsin) was over 5 µM, the Ki [9] was over 21 µM and the Ki [10] was over 21 µM. It also gave a half-life [11] of 42 min.

With `O=C(N[C@H]1CN(C(=O)c2ccccc2)C[C@H]1NC(=O)c1ccc(Cl)s1)c1ccc(-n2ccccc2=O)cc1` the Ki (Coagulation factor X) was 0.0022 µM and the IC50 [4] was over 100 µM.

Work on `CCC(=O)N1C[C@H](NC(=O)c2ccc(-n3ccccc3=O)cc2)[C@H](NC(=O)c2ccc(Cl)s2)C1` yielded a Ki (Coagulation factor X) of 0.002 µM and an IC50 [4] of over 100 µM.

Work on `COC(=O)N1C[C@H](NC(=O)c2ccc(-n3ccccc3=O)cc2)[C@H](NC(=O)c2ccc(Cl)s2)C1` yielded a Ki (Coagulation factor X) of 0.00074 µM, an IC50 [4] of over 100 µM and a CL (Liver microsomes) of 0 nmol/mg/min.

For `COCCOC(=O)N1C[C@H](NC(=O)c2ccc(-n3ccccc3=O)cc2)[C@H](NC(=O)c2ccc(Cl)s2)C1`, the Ki (Coagulation factor X) was 0.00093 µM and the IC50 [4] was over 100 µM.

Work on `CC(=O)N1C[C@H](NC(=O)c2ccc(-n3ccccc3=O)cc2)[C@H](NC(=O)c2ccc(Cl)s2)C1` yielded a Ki (Plasma kallikrein) of over 6 µM, a Ki (Plasminogen) of over 22 µM and a Ki (Coagulation factor XI) of 10.2 µM. The Ki (Coagulation factor X) was 0.00058 µM, the clearance [1] was 30 mL/min/kg and the Papp [2] was under 1.5 ×10⁻⁶ cm/s. For the same molecule, the Ki (Prothrombin) was 5.44 µM, the Ki [3] was over 14 µM and the IC50 [4] was over 100 µM. The bioavailability [5] was 5%, the half-life [6] was 48 min and the Ki (Coagulation factor VII) was over 11 µM. For the same molecule, the Vd [7] was 2.4 L/kg, the CL (Liver microsomes) was 0 nmol/mg/min and the Ki [8] was over 20 µM. It also gave a Ki (Trypsin) of over 5 µM, a Ki [9] of over 21 µM and a Ki [10] of over 21 µM. It also gave a half-life [11] of 48 min.

`O=C(N[C@H]1Cc2ccccc2[C@H]1NC(=O)c1ccc(Cl)s1)c1ccc(-n2ccccc2=O)cc1` gave a Ki (Coagulation factor X) of 0.027 µM.

For `CN(C)C(=O)[C@H]1C[C@H](NC(=O)c2ccc(-n3ccccc3=O)cc2)[C@H](NC(=O)c2ccc(Cl)s2)C1`, the Ki (Coagulation factor X) was 0.0021 µM.

`O=C(N[C@@H]1Cc2ccccc2[C@@H]1NC(=O)c1ccc(Cl)s1)c1ccc(-n2ccccc2=O)cc1` showed a Ki (Coagulation factor X) of 0.23 µM.

For `O=C(N[C@H]1C[C@H](CO)C[C@H]1NC(=O)c1ccc(Cl)s1)c1ccc(-n2ccccc2=O)cc1`, the Ki (Plasma kallikrein) was over 10.8 µM, the Ki (Plasminogen) was over 22 µM and the remaining at 10 min [12] was 100%. The Ki (Coagulation factor X) was 0.00056 µM, the Ki [3] was over 14 µM and the Ki (Coagulation factor VII) was over 11 µM. The Ki [8] was over 20 µM, the Ki (Trypsin) was over 5 µM and the Ki [9] was over 21 µM. It also gave a Ki [10] of over 21 µM.

Work on `O=C(N[C@H]1Cc2ccccc2[C@H]1NC(=O)c1ccc(-n2ccccc2=O)cc1)c1ccc2c(Cl)c[nH]c2c1` yielded a Ki (Coagulation factor X) of 0.0079 µM.

In the case of `O=C(N[C@H]1CNC[C@H]1NC(=O)c1ccc2c(Cl)c[nH]c2c1)c1ccc(-n2ccccc2=O)cc1`, the Ki (Coagulation factor X) is reported as 0.018 µM.

`O=C(N[C@@H]1Cc2ccccc2[C@@H]1NC(=O)c1ccc2c(Cl)c[nH]c2c1)c1ccc(-n2ccccc2=O)cc1` showed a Ki (Coagulation factor X) of 0.00021 µM.

Work on `CC(C)S(=O)(=O)N1C[C@H](NC(=O)c2ccc(-n3ccccc3=O)cc2)[C@H](NC(=O)c2ccc(Cl)s2)C1` yielded a Ki (Coagulation factor X) of 0.0017 µM and an IC50 [4] of over 100 µM.

Molecule `O=C(N[C@H]1CN(C(=O)C2CC2)C[C@H]1NC(=O)c1ccc(Cl)s1)c1ccc(-n2ccccc2=O)cc1` has a Ki (Coagulation factor X) of 0.0021 µM and an IC50 [4] of over 100 µM.

`O=C(N[C@H]1CN(C(=O)OCC2c3ccccc3-c3ccccc32)C[C@H]1NC(=O)c1ccc2c(Cl)c[nH]c2c1)c1ccc(-n2ccccc2=O)cc1` gave a Ki (Coagulation factor X) of 0.163 µM and an IC50 [4] of over 100 µM.

Molecule `O=C(N[C@H]1CN(C(=O)N2CCCC2)C[C@H]1NC(=O)c1ccc(Cl)s1)c1ccc(-n2ccccc2=O)cc1` has a Ki (Coagulation factor X) of 0.0017 µM and an IC50 [4] of over 100 µM.

With `O=C(N[C@@H]1c2ccccc2C[C@@H]1NC(=O)c1ccc(Cl)s1)c1ccc(-n2ccccc2=O)cc1` the Ki (Coagulation factor X) was 10.9 µM.

With `CN(C)C(=O)N1C[C@H](NC(=O)c2ccc(-n3ccccc3=O)cc2)[C@H](NC(=O)c2ccc(Cl)s2)C1` the Ki (Coagulation factor X) was 0.00056 µM, the IC50 [4] was over 100 µM and the CL (Liver microsomes) was 0 nmol/mg/min.

Molecule `COC(=O)C1C[C@H](NC(=O)c2ccc(-n3ccccc3=O)cc2)[C@H](NC(=O)c2ccc3c(Cl)c[nH]c3c2)C1` (stereo partly specified) has a Ki (Coagulation factor X) of 0.003 µM.
